High-throughput results from PubChem BioAssay.
CHRM4 antagonist: blocks acetylcholine activation of human M4 receptor; AID 624125; CHO-hM4 cells, ACh EC80, Fluo-8 calcium fluorescence; 360,000 tested, 0.73% active; inhibition, % at 3 µM;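 active means inhibition above its plate's cutoff, the mean inhibition of sample wells plus 3 SD, cut at about 27% in these data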
Target sequence (P08173 whole entry, looked up): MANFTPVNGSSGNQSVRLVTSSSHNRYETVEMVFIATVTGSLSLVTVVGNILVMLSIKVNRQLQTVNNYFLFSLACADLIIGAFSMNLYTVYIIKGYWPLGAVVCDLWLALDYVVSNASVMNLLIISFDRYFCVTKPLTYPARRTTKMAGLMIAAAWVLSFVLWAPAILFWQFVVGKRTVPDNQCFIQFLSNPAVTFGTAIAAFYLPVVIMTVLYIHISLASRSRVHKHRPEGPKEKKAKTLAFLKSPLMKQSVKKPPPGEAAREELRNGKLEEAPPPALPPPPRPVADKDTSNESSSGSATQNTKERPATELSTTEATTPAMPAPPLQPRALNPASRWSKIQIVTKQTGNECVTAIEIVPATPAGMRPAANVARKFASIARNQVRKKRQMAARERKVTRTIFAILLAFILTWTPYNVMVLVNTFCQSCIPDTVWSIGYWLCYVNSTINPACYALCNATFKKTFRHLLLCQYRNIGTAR
TAAR1 antag: antagonists of human TAAR1; Q96RJ0; CHO RD-HGA16 TAAR1, Fluo-8 calcium fluorescence, antagonist; inhibition, % at 3 µM; 360,000 tested, 1.5% active; AID 624466;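 active means inhibition above a per-plate cutoff, the mean inhibition of test compounds on that plate plus 3 SD, cut at about 49% in these data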
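test system = CHO RD-HGA16 cells bearing hTAAR1 | replication = singlicate | controls = DMSO-only wells and EC80 β-PEA-stimulated wells | reagent = EC80 β-phenethylamine stimulus | read-out basis = percent inhibition of PEA-evoked calcium signal, max/basal emission ratio | schedule = seeding 17-24 h prior, 75-min 37 °C, 30-min RT dye loading | signal = kinetic Fluo-8 calcium fluorescence measurement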
TAAR1 ag: human TAAR1 agonism | AID 624467 | 360,000 tested, 0.99% active | CHO RD-HGA16 TAAR1, Fluo-8 calcium fluorescence; vehicle wells 0%, saturating PEA agonist 100% | activation, % at 3 µM | Q96RJ0;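 active means activation above the mean activation of all test compounds in the run plus 3 SD, cut at about 38% in these data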
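Benchmarks: low control DMSO, high control PEA (EC100); System: CHO RD-HGA16 cells carrying human TAAR1 plus Gα16; Detection: Fluo-8 fluorescence, 5 s baseline then 140 s kinetic read; Schedule: 17-24 h plating, Fluo-8 75 min 37 °C, 30 min RT; Read-out basis: % activation from peak over basal fluorescence ratio, DMSO-to-PEA scaled.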
M4 ag: agonists of human muscarinic M4 receptor (CHRM4); P08173; CHO-K1 hM4/Gqi5, Fluo-8 calcium fluorescence; vehicle 0%, full acetylcholine response 100%; activation, % at 3 µM; 360,000 tested, 0.14% active; AID 624127;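 active means activation above the run mean over all test wells plus 3 SD, cut at about 32% in these data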;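 further: peak over basal fluorescence ratio per well then scaled between controls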
M4 PAM: potentiates acetylcholine response at human M4 receptor; CHO-K1 hM4/Gqi5, Fluo-8 calcium fluorescence, ACh EC20; 0% = ACh EC20, 100% = maximal ACh; activation, % at 3 µM; P08173; 360,000 tested, 0.4% active;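 active means activation above its plate's cutoff, the mean activation of sample wells plus 3 SD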
Numbers stand for hits; . = inactive; / = not tested or not shown. Most compounds without a hit are left out; they make up all but 3% or so of the library.

SMILES | CHRM4 antagonist | TAAR1 antag | TAAR1 ag | M4 ag | M4 PAM
NNC(=O)c1ccc(COc2ccc3c(c2)CCC3)cc1 | . | . | . | . | .
O=C(NCc1ccccc1)OC1CC2CC1[C@H]1CCCCN1C2=O (some centres not stated) | . | . | . | . | .
CNC(=O)c1cc(Oc2ccc(NC(=O)c3[nH]c(-c4ccccc4)c4c3C(=O)N(C)C4=O)cc2)ccn1 | . | . | . | . | 23.1
CCCCOc1ccc(C(=O)NC2CCCCN(CCC)C2=O)cc1 (configuration not stated) | / | . | . | / | /
CCCCCC[N+](C)(C)CC/C=C1/c2ccccc2Sc2ccc(Cl)cc21 | 98.9 | . | . | . | .
O=c1c2cnn(-c3ccc(F)cc3)c2ncn1Cc1cccnc1 | . | . | . | . | .
OCCNC(=S)NCCc1ccccc1 | . | . | . | . | .
CSC12CCCN(CCC(C(C)(C)C)C1)C2=O (configuration not stated) | . | . | . | . | .
COc1ccc(SCC(=O)Nc2ccc(N3CCN(C)CC3)c(F)c2)cc1 | . | . | . | . | .
O=C(NCc1ccco1)c1cccc2c1C(=O)c1ccc(/C=C/c3ccccc3)cc1S2(=O)=O | . | 51 | . | . | .
CNc1ncn(-c2c(C)cccc2C)c(=O)n1 | / | . | . | / | /
CCCNC(=O)C1CCC(CNS(=O)(=O)c2cccc3nsnc23)CC1 (configuration not stated) | . | . | . | . | 16
CC(C1=C(CCN(C)C)Cc2ccccc21)c1ccccn1 (configuration not stated) | 64.1 | . | . | . | .
O=C1NC(C2CC3C=CC2C3)Nc2ccccc21 (configuration not stated) | . | . | . | . | .
CCCN(C(=O)CSc1nnc(-c2ccc3c(c2)OCO3)o1)C1CCS(=O)(=O)C1 (configuration not stated) | . | . | . | . | .
O=C1C2C3C=CC(C3)C2C(=O)N1c1ccc(-c2nc(-c3ccccc3)nc3ccccc23)cc1 (configuration not stated) | / | . | . | / | /
CN(C)c1ccc(C(C(=O)NCC2CCCO2)N(C(=O)c2snc(C(N)=O)c2N)c2ccccc2)cc1 (configuration not stated) | . | 51.7 | . | . | .
COc1ccc(C2=NOC3(CC(=O)N(c4ccc(F)cc4)C3=O)C2)c(OC)c1 (configuration not stated) | . | . | . | . | .
CCCCCCCCCC[n+]1cccc(C(=O)N(CC)CC)c1 | 44 | . | . | . | .
COc1ccc2c(c1)CCc1sc(NC(=O)c3ccco3)nc1-2 | . | / | / | . | 28.2
O=C(Cc1ccccc1)N/N=C/c1cc(Br)c(Br)o1 | . | . | . | . | 28
O=C(Cc1ccc(NC(=O)C2CCN(C(=O)C3CCCC3)CC2)cc1)Nc1cccc(C(=O)N2CCCC2)c1 | / | . | . | / | /
COc1cc(-c2nc3ccccn3c2/N=C/c2ccccc2)ccc1O | . | . | . | . | .
O=c1c(NCCc2ccc(Cl)cc2)c(-c2ccccc2)c1=O | . | . | 42.1 | . | .
CC1(C(=O)NC2CCCC2)CCC(=O)N1CCCn1ccnc1 (configuration not stated) | . | . | . | . | .
SMILES | CHRM4 antagonist | TAAR1 antag | TAAR1 ag | M4 ag | M4 PAM
COC(=O)c1ccc(CN2CCC(Oc3ccc(C(=O)N4CCCCC4)cc3)CC2)cc1 | 62 | . | . | . | .
Cc1ccc(C(=O)NNC(=O)c2cccc(C)c2)cc1 | . | . | . | . | .
CC(NS(=O)(=O)OCC(Cl)(Cl)Cl)c1ccc(C(C)(C)C)cc1 (configuration not stated) | 45 | 52 | . | . | .
CSCCC(NS(=O)(=O)c1ccc(Cl)cc1)C(=O)OCC(=O)c1c(C)[nH]c2ccccc12 (configuration not stated) | 33 | 81 | . | . | .
CSc1ccc(CN2CCN(C3CCCC3)C(CCO)C2)cc1 (configuration not stated) | 57 | . | . | . | .
Cc1ccc(O)c(C(=O)c2cnc(/N=C(\N)N(C)C)nc2)c1 | 38.4 | . | . | . | .
Cc1ccc(C(C)C)c2c1C(c1ccc3c(c1)OCO3)CC(=O)O2 (configuration not stated) | . | . | 47 | . | .
O=C(N/N=C/c1ccc(F)cc1)c1ccc(OCc2ccccc2)cc1 | . | . | . | . | .
C/C(=N\NC(=O)COc1ccc(C)cc1C(C)C)c1ccc(-n2ccnc2)cc1 | 47.9 | . | . | . | .
C#CC[N+](C)(C)CCCCCCCCCCCC | 52.9 | . | . | . | .
Cc1cccc(C)c1NC(=O)c1ccc([N+](=O)[O-])s1 | . | . | . | . | 25
CS(=O)(=O)c1cccc(C(=O)Nc2ccc(-c3nc4ccccc4[nH]3)cc2)c1 | . | . | . | . | .
CC(C)(C)S(=O)N1Cc2cc(C(=O)NCCCN3CCOCC3)nc(-c3cccc(-c4cc5ccccc5o4)c3)c2[C@@H]1CCO (some centres not stated) | . | 55 | . | . | .
COc1ccc(OCCNC(=O)C2(C)CCN2Cc2ccc(SC)cc2)cc1 (configuration not stated) | . | . | . | . | .
COc1ccc(S(=O)(=O)NCc2cccnc2)cc1NC(=O)c1ccccc1C | . | . | . | . | .
CNC(=O)c1[nH]cnc1C(=O)N[C@@H](C)C(=O)OCc1ccccc1 | . | . | . | . | .
Cc1ccc(CNC(=O)CSc2nnc(CNC(=O)c3ccc(F)cc3)o2)cc1 | . | . | . | . | .
O=C(/C=C/c1ccccc1)NC(=S)NNC(=O)c1ccco1 | . | . | 43.0 | . | .
CCOC(=O)c1c(NC(=O)c2ccc(S(=O)(=O)N3CCOCC3)cc2)sc2c1CCN(C)C2 | . | . | . | . | 19.3
Nc1cc(OC(=O)c2cccs2)nn1S(=O)(=O)c1ccc(F)cc1 | . | . | 41.5 | . | .
Cn1cnc([N+](=O)[O-])c1Sc1nnc(-c2ccccc2)c(-c2ccccc2)n1 | / | . | . | / | /
c1ccc(C[C@H]2CNCCN2CCc2cccc3ccccc23)cc1 | . | . | . | . | .
O=C(c1cnn2c(C(F)F)cc(C3CC3)nc12)N1CCCC1 | . | . | . | . | 34.4
O=C(NCCc1ccccc1)C1CCN(S(=O)(=O)c2ccc(-n3cnnn3)cc2)CC1 | . | . | . | . | .
CCN(CC)c1ccc(/C=C2\SC(=O)N(C(C)C)C2=O)o1 | 41 | / | / | . | .
Cc1ccccc1-c1cc(C(=O)NCc2cccc(C(F)(F)F)c2)n(CC2CC(c3cccnc3)=NO2)n1 (configuration not stated) | . | 54.5 | . | . | .
